Data taken from ChEMBL document CHEMBL1133699, “Phenyl beta-methoxyacrylates: a new antimalarial pharmacophore” (J Med Chem, 2000).
Converted amounts (≈) assume the structure as drawn.

Legend:
[1] = Growth inhibition of Plasmodium berghei was tested in vivo in male albino mice (Mus musculus) after subcutaneous administration of a dose of 100 mg/kg; assay type: functional; details: sc, read-out: GI
Summary of the method: (§1)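 Mice 25 ± 2 g infected iv on day 0 with 2×10^7 P. berghei ANKA-infected donor erythrocytes. Compound dissolved or suspended in 7% Tween-80, 3% ethanol in water, single dose 24 h post-infection (0.01 mL/g), 3 mice/group. Giemsa blood smears at day 3 (72 h post-infection). Parasitemia counted microscopically; reduction calculated versus untreated controls (=100%). ED50/90 determined by dose titration.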

[2] = tested on: Plasmodium falciparum; experiment: In vitro antimalarial activity against chloroquine-sensitive Plasmodium falciparum NF54; assay type: functional, organism-based
Summary of the method: (§2)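 Asynchronous P. falciparum cultured in human type A+ erythrocytes, RPMI 1640 with 0.5% AlbuMAX, 25 mM HEPES, 25 mM NaHCO3 (pH 7.3), hypoxanthine, neomycin; 37 °C, 3% O2/4% CO2/93% N2. Compounds were dissolved in DMSO and titrated in duplicate over a 64-fold range. Initial parasitemia was 0.75% at 2.5% hematocrit. Growth was read by [3H]hypoxanthine incorporation, with label added 16 h before the end. IC50 was taken by linear interpolation.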

[3] = tested on: Plasmodium falciparum; experiment: In vitro antimalarial activity against chloroquine-resistant Plasmodium falciparum K1; assay type: functional, organism-based; summary of the method: as §2
[4] = Growth inhibition of Plasmodium berghei was tested in vivo in male albino mice (Mus musculus) after oral administration of a dose of 100 mg/kg; assay type: functional; details: read-out: GI; summary of the method: as §1
[5] = Effective dose was determined in vivo for 50% parasite (Plasmodium berghei) reduction in the male albino mice after subcutaneous administration; assay type: functional; details: Mus musculus, sc; for ED90: in the assay text read “90% parasite” for “50% parasite”; summary of the method: as §1
[6] = Effective dose was determined in vivo for 90% parasite (Plasmodium berghei) reduction in the male albino mice after oral administration; assay type: functional; details: Mus musculus; summary of the method: as §1
[7] = Effective dose was determined in vivo for 50% parasite (Plasmodium berghei) reduction in the male albino mice after oral administration; assay type: functional; details: Mus musculus; summary of the method: as §1
[8] = Effective dose was determined in vivo for 90% parasite (Plasmodium berghei) reduction in the male albino mice after subcutaneous administration; assay type: functional; details: Mus musculus, sc; summary of the method: as §1
[9] = Growth inhibition of Plasmodium berghei was tested in vivo in male albino mice (Mus musculus) after subcutaneous administration of a dose of 50 mg/kg; assay type: functional; details: sc, read-out: GI; summary of the method: as §1
[10] = Growth inhibition of Plasmodium berghei was tested in vivo in male albino mice (Mus musculus) after oral administration of a dose of 50 mg/kg; assay type: functional; details: read-out: GI; summary of the method: as §1
[11] = Growth inhibition of Plasmodium berghei was tested in vivo in male albino mice (Mus musculus) after subcutaneous administration of a dose of 10 mg/kg; assay type: functional; details: sc, read-out: GI; summary of the method: as §1
[12] = Growth inhibition of Plasmodium berghei was tested in vivo in male albino mice (Mus musculus) after oral administration of a dose of 10 mg/kg; assay type: functional; details: read-out: GI; summary of the method: as §1

SMILES: CO/C=C(/C(=O)OC)c1ccccc1CO/N=C(\C)c1ccccc1C(F)(F)F
- inhibition in vivo at 100 mg/kg [1]: 0%
- IC50 [2]: 0.17 ng/mL (≈ 0.417 nM)
- IC50 [3]: 0.65 ng/mL (≈ 1.6 nM)
- inhibition in vivo at 100 mg/kg [4]: 0%

SMILES: O=C1C(O)=C([C@H]2CC[C@H](c3ccc(Cl)cc3)CC2)C(=O)c2ccccc21 [ATOVAQUONE]
- ED50 [5]: 0.04 mg/kg
- ED90 [6]: 0.1 mg/kg
- ED50 [7]: 0.05 mg/kg
- IC50 [2]: 0.11 ng/mL (≈ 0.3 nM)
- IC50 [3]: 0.41 ng/mL (≈ 1.12 nM)
- ED90 [8]: 0.9 mg/kg

SMILES: CO/C=C(/C(=O)OC)c1ccccc1/C=C/C=C/c1cccc(OC)c1[N+](=O)[O-]
- IC50 [2]: 0.11 ng/mL (≈ 0.278 nM)
- IC50 [3]: 0.58 ng/mL (≈ 1.47 nM)

SMILES: CO/C=C(/C(=O)OC)c1ccccc1/C=C/CSc1ccccc1C(F)(F)F
- inhibition in vivo at 100 mg/kg [1]: 91%
- IC50 [2]: 1.75 ng/mL (≈ 4.28 nM)
- IC50 [3]: 2.51 ng/mL (≈ 6.15 nM)
- inhibition in vivo at 100 mg/kg [4]: 46%

SMILES: CO/C=C(/C(=O)OC)c1ccccc1/C=C/c1ccc(-c2ccccc2C(F)(F)F)o1
- IC50 [2]: 0.39 ng/mL (≈ 0.91 nM)
- IC50 [3]: 1.8 ng/mL (≈ 4.2 nM)

SMILES: CO/C=C(/C(=O)OC)c1ccccc1/C=C/C=C/c1cccc(F)c1
- inhibition in vivo at 50 mg/kg [9]: 0%
- inhibition in vivo at 50 mg/kg [10]: 0%
- IC50 [2]: 1.5 ng/mL (≈ 4.43 nM)
- IC50 [3]: 8.4 ng/mL (≈ 24.8 nM)

SMILES: CO/N=C(/C(=O)OC)c1ccccc1-c1ccc(-c2ccccc2C(F)(F)F)s1
- inhibition in vivo at 100 mg/kg [1]: 0%
- IC50 [2]: 23.7 ng/mL (≈ 56.5 nM)
- IC50 [3]: 60.8 ng/mL (≈ 145 nM)
- inhibition in vivo at 100 mg/kg [4]: 0%

SMILES: CO/C=C(/C(=O)OC)c1ccccc1/C=C/C=C/c1ccc(Cl)cc1Cl
- ED50 [5]: 0.69 mg/kg
- ED90 [5]: 1.8 mg/kg
- inhibition in vivo at 10 mg/kg [11]: 100%
- ED90 [6]: 4.03 mg/kg
- ED50 [7]: 1.07 mg/kg
- IC50 [2]: 0.03 ng/mL (≈ 0.0771 nM)
- IC50 [3]: 0.1 ng/mL (≈ 0.257 nM)
- inhibition in vivo at 10 mg/kg [12]: 100%

SMILES: CO/C=C(/C(=O)OC)c1ccccc1/C=C/C=C/c1ccccc1Cl
- inhibition in vivo at 10 mg/kg [11]: 77%
- IC50 [2]: 0.09 ng/mL (≈ 0.254 nM)
- IC50 [3]: 0.39 ng/mL (≈ 1.1 nM)
- inhibition in vivo at 10 mg/kg [12]: 41%

SMILES: CO/C=C(/C(=O)OC)c1ccccc1/C=C/C=C/c1ccc(C(F)(F)F)cc1C(F)(F)F
- inhibition in vivo at 10 mg/kg [11]: 100%
- IC50 [2]: 0.06 ng/mL (≈ 0.131 nM)
- IC50 [3]: 0.13 ng/mL (≈ 0.285 nM)
- inhibition in vivo at 10 mg/kg [12]: 100%

SMILES: CO/C=C(/C(=O)OC)c1ccccc1CSc1ccccc1C(F)(F)F
- inhibition in vivo at 100 mg/kg [1]: 0%
- IC50 [2]: 5.5 ng/mL (≈ 14.4 nM)
- IC50 [3]: 29 ng/mL (≈ 75.8 nM)
- inhibition in vivo at 100 mg/kg [4]: 0%

SMILES: CO/C=C(/C(=O)OC)c1ccc(/C=C/C=C/c2ccc(C(F)(F)F)cc2C(F)(F)F)cc1
- inhibition in vivo at 100 mg/kg [1]: 0%
- IC50 [2]: > 5000 ng/mL
- IC50 [3]: > 5000 ng/mL
- inhibition in vivo at 100 mg/kg [4]: 0%

SMILES: CO/N=C(/C(=O)OC)c1ccccc1C#CC#Cc1ccccc1C(F)(F)F
- inhibition in vivo at 100 mg/kg [1]: 0%
- IC50 [2]: 1390 ng/mL (≈ 3600 nM)
- IC50 [3]: 2280 ng/mL (≈ 5910 nM)
- inhibition in vivo at 100 mg/kg [4]: 0%

SMILES: CO/C=C(/C(=O)OC)c1ccccc1/C=C/C=C/c1cccc(C(F)(F)F)c1
- inhibition in vivo at 50 mg/kg [9]: 0%
- inhibition in vivo at 50 mg/kg [10]: 0%
- IC50 [2]: 7.8 ng/mL (≈ 20.1 nM)
- IC50 [3]: 16.7 ng/mL (≈ 43 nM)

SMILES: CO/C=C(/C(=O)OC)c1ccccc1/C=C/C=C/c1ccc(C)cc1C
- ED50 [5]: 0.33 mg/kg
- ED90 [5]: 0.72 mg/kg
- inhibition in vivo at 10 mg/kg [11]: 100%
- ED90 [6]: 2.65 mg/kg
- ED50 [7]: 1.11 mg/kg
- IC50 [2]: 0.03 ng/mL (≈ 0.0861 nM)
- IC50 [3]: 0.05 ng/mL (≈ 0.143 nM)
- inhibition in vivo at 10 mg/kg [12]: 100%

SMILES: CO/N=C(/C(=O)OC)c1ccccc1/C=C/C=C/c1ccccc1C(F)(F)F
- inhibition in vivo at 100 mg/kg [1]: 44%
- IC50 [2]: 0.4 ng/mL (≈ 1.03 nM)
- IC50 [3]: 1.4 ng/mL (≈ 3.6 nM)
- inhibition in vivo at 100 mg/kg [4]: 46%

SMILES: CO/C=C(/C(=O)OC)c1ccccc1/C=C/C=C/c1ccc(F)cc1Cl
- inhibition in vivo at 10 mg/kg [11]: 100%
- IC50 [2]: 0.06 ng/mL (≈ 0.161 nM)
- IC50 [3]: 0.19 ng/mL (≈ 0.51 nM)
- inhibition in vivo at 10 mg/kg [12]: 92%

SMILES: CO/C=C(/C(=O)OC)c1ccccc1/C=C/C=C/c1ccccc1C#N
- inhibition in vivo at 100 mg/kg [1]: 0%
- IC50 [2]: 0.52 ng/mL (≈ 1.51 nM)
- IC50 [3]: 1.6 ng/mL (≈ 4.63 nM)
- inhibition in vivo at 100 mg/kg [4]: 0%

SMILES: CO/N=C(/C(=O)OC)c1ccccc1CCCCc1ccccc1C(F)(F)F
- inhibition in vivo at 100 mg/kg [1]: 0%
- IC50 [2]: 6.4 ng/mL (≈ 16.3 nM)
- IC50 [3]: 15 ng/mL (≈ 38.1 nM)
- inhibition in vivo at 100 mg/kg [4]: 0%

SMILES: CO/N=C(\C(=O)OC)c1ccccc1C#CC#Cc1ccccc1C(F)(F)F
- inhibition in vivo at 100 mg/kg [1]: 0%
- IC50 [2]: 10.8 ng/mL (≈ 28 nM)
- IC50 [3]: 25.8 ng/mL (≈ 67 nM)
- inhibition in vivo at 100 mg/kg [4]: 0%

SMILES: CO/C=C(/C(=O)OC)c1cccc(/C=C/C=C/c2ccc(C(F)(F)F)cc2C(F)(F)F)c1
- inhibition in vivo at 100 mg/kg [1]: 0%
- IC50 [2]: 176 ng/mL (≈ 385 nM)
- IC50 [3]: 396 ng/mL (≈ 869 nM)
- inhibition in vivo at 100 mg/kg [4]: 0%

SMILES: CO/C=C(/C(=O)OC)c1ccccc1/C=C/C=C/c1cccc(Br)c1
- inhibition in vivo at 50 mg/kg [9]: 0%
- inhibition in vivo at 50 mg/kg [10]: 0%
- IC50 [2]: 6.1 ng/mL (≈ 15.3 nM)
- IC50 [3]: 31.4 ng/mL (≈ 78.6 nM)

SMILES: CO/C=C(/C(=O)OC)c1ccccc1/C=C/C=C/c1ccc(Cl)cc1
- inhibition in vivo at 50 mg/kg [9]: 0%
- inhibition in vivo at 50 mg/kg [10]: 0%
- IC50 [2]: 0.52 ng/mL (≈ 1.47 nM)
- IC50 [3]: 2 ng/mL (≈ 5.64 nM)

SMILES: CCN(CC)CCCC(C)Nc1ccnc2cc(Cl)ccc12 (stereo not drawn) [CHLOROQUINE]
- ED50 [5]: 1.5 mg/kg
- ED90 [6]: 5 mg/kg
- ED50 [7]: 2.4 mg/kg
- ED90 [8]: 3.3 mg/kg

SMILES: CO/C=C(/C(=O)OC)c1ccccc1/C=C/C=C/c1ccccc1
- inhibition in vivo at 50 mg/kg [9]: 0%
- inhibition in vivo at 50 mg/kg [10]: 0%
- IC50 [2]: 0.8 ng/mL (≈ 2.5 nM)
- IC50 [3]: 3.7 ng/mL (≈ 11.5 nM)

SMILES: CO/C=C(/C(=O)OC)c1ccccc1CCCCc1ccccc1C(F)(F)F
- inhibition in vivo at 100 mg/kg [1]: 99%
- IC50 [2]: 0.54 ng/mL (≈ 1.38 nM)
- IC50 [3]: 1.53 ng/mL (≈ 3.9 nM)
- inhibition in vivo at 100 mg/kg [4]: 82%

SMILES: CO/C=C(/C(=O)OC)c1ccccc1/C=C/c1ccccc1C(F)(F)F
- inhibition in vivo at 100 mg/kg [1]: 0%
- IC50 [2]: 3.01 ng/mL (≈ 8.31 nM)
- IC50 [3]: 7.8 ng/mL (≈ 21.5 nM)
- inhibition in vivo at 100 mg/kg [4]: 0%

SMILES: CO/C=C(/C(=O)OC)c1ccccc1/C=C/C=C/c1ccccc1C(F)(F)F
- inhibition in vivo at 10 mg/kg [11]: 100%
- IC50 [2]: 0.06 ng/mL (≈ 0.154 nM)
- IC50 [3]: 0.15 ng/mL (≈ 0.386 nM)
- inhibition in vivo at 10 mg/kg [12]: 99%
